How the values were obtained:
Type in all cases: ADME, organism-based
Rattus norvegicus = assay: Volume of distribution at steady state in Sprague-Dawley rat at 1 mg/kg, iv and po; design: dose 1 mg/kg; conditions: in vivo
Summary of the method: (§1)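 Male Sprague Dawley rats, IV/PO crossover pharmacokinetics, dosed at 1 mpk by each route.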

[1] = Oral bioavailability in Sprague-Dawley rat at 1 mg/kg, po; conditions: in vivo; summary of the method: as §1
[2] = Ratio of drug level in brain to plasma in iv dosed Sprague-Dawley rat; conditions: brain and plasma
Summary of the method: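 Male Sprague Dawley rats given a steady-state IV infusion. Ratio is compound concentration in brain over that in plasma.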

## O=C(NCC1(O)CCC(F)(F)CC1)c1cc(-c2ncc(F)cn2)ccc1Cl
Rattus norvegicus
  Vdss: 1.3 L/kg
[1]
  bioavailability: 84%
[2]
  Kp: 1.3

## O=C(NCC1(O)CCCCCC1)c1cc(-c2ncc(F)cn2)ccc1Cl
Rattus norvegicus
  Vdss: 0.9 L/kg
[1]
  bioavailability: 35%
[2]
  Kp: 0.7
